Assay outcomes (PubChem)
CSC inhib: blocks cancer stem cells. cancer stem cell-like cells viability, luminescence. AID 2717. 1.1% of 300,000 active. inhibition, % at 7.5 µM; in the data active = inhibition above about 75%; inconclusive = no clear call, values can overlap the other calls; tested in HMLE shEcad cells
Mdm2-MdmX inh: inhibitors of human Mdm2/MdmX interaction | 3% of 330,000 active | AID 485346 | inhibition, % at 8 µM | O15151+Q00987 | SaOS-2 split-luciferase Mdm2/MdmX complementation, luminescence;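 active = inhibition of at least 50% at 8 µM in the primary screen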
Beta apoptosis: beta cell apoptosis inhibition; INS-1E cytokine-induced death, ATP luminescence, 48 h; percent of positive-control rescue, neutral wells zero; protection from apoptosis, % (no concentration beside the values); 0.8% of 300,000 active; AID 435005;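 active = Every replicate reaches about 75%, or at least half do and their mean reaches it too, limit read from the data; inconclusive = At least half of replicates reach the limit but their mean does not; inactive = Under half of replicates reach the limit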;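 also: 0% = cytokine-treated negative control wells and 100% = positive control rescue; higher means more ATP so stronger rescue from cytokine killing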
T cruzi inh: blocks replication of Trypanosoma cruzi | T. cruzi beta-gal in NIH3T3, luminescence, 90 h | inhibition, % (no concentration beside the values) | 1.4% of 300,000 active;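 active = mean inhibition across valid replicates above about 55%, limit read from the data; inconclusive = mean below that limit but half or more replicates reach it; inactive = mean below it, under half of replicates reach it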;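 also: signal also drops with host cell toxicity which is not excluded here; 0% = plate median of DMSO wells and 100% = zero luminescence signal; higher percent means less beta-gal luminescence so fewer parasites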
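Incubation – ≥90 h infection period, 3 h prior cell attachment · System – NIH/3T3 fibroblasts plus reporter T. cruzi · Doses – compound pinned at 50 nL/well, DMSO · Read-out basis – percent inhibition of parasite-derived β-gal signal · Signal – luminescent β-galactosidase signal after 60 min lysis · Also added – 5000 T. cruzi trypomastigotes/well · Medium – Low-serum DMEM with 2% FBS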
SKKanGAS inh: SKKanGAS growth inhibition; S. pyogenes SKKanGAS, kanamycin growth, BacTiter-Glo, 6 h; AID 1662; 1.3% of 300,000 active; inhibition, % at 7.5 µM;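 active = mean replicate score, as percent of positive control median, at least 50; inconclusive = mean below 50 but one replicate at or above 50; inactive = mean and every replicate below 50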;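 also: strain carries kanamycin resistance gene driven by streptokinase promoter and grows in 40 µg/ml kanamycin; loss of luminescence reflects streptokinase promoter inhibition or plain growth inhibition; 0% = median of DMSO wells and 100% = positive control at its reference dose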
Calb FLC: affects C. albicans growth with fluconazole; 0.57% of 300,000 active; C. albicans CaCi-2 (fluconazole-resistant clinical isolate) + fluconazole, Alamar Blue growth, 48 h; growth inhibition, % (no concentration beside the values);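 active = growth inhibition above about 58% in most replicates, limit read from the data, passing the limit was not always enough; inconclusive = exactly half the replicates above a set limit; inactive = most replicates below a set limit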;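 also: all wells also contain fluconazole at 8 µg/ml as a sub-toxic cotreatment; 0% = median of DMSO wells and 100% = median of geldanamycin control wells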
* marks the source's active call; other numbers are inactive results; ? = inconclusive; nt = not tested or not shown. Compounds with a hit are over-represented: about 5.7% of the library has one in this group of screens.

SMILES	CSC inhib	Mdm2-MdmX inh	Beta apoptosis	T cruzi inh	SKKanGAS inh	Calb FLC
Cn1c(N)c(C(=O)CSc2nnc3n2CCCCC3)c(=O)n(C)c1=O	-10	-7	-6	nt	nt	nt
Cc1ccc(CC2C(=O)N(c3cc(C)ccc3C)C(=O)C2C)cc1 (stereo not given)	nt	23	nt	-2	2	14
COc1ccc(OCCCN2CCc3ccccc3C2)cc1	10	12	nt	22	6	-21
COc1ccc(/C=N/NC(=O)CSc2nnc(C)n2-c2ccccc2)c(OC)c1OC	0	-18	1	nt	-3	-3
CC(=O)NCCC(=O)Nc1cc(S(=O)(=O)N2CCCCC2)ccc1N1CCN(C)CC1	-6	-2	-1	76*	-5	5
CN(C)CCCSc1nc2ccccc2s1	-16	3	0	71*	-24	5
COc1ccc(N2Cc3ccc(C(=O)N/N=C\c4ccc(O)cc4O)cc3C2)cc1	91*	-21	13	4	8	93*
Cc1ccc(NC(=O)CN(C)C(=O)Cn2ncc(Cl)c(Cl)c2=O)cc1	110*	nt	-6	-14	-2	20
COc1ccccc1OCCC(=O)OCC(=O)Nc1ccc2c(c1)OCO2	-3	-4	-10	nt	nt	nt
Cc1cccc(NC(=O)NNC(=O)c2cc3ccccc3cc2O)c1C	-6	-1	-2	-31	2	65*
O=[N+]([O-])c1ccc(-c2nc(NCc3cccnc3)c3ccccc3n2)cc1	16	29	1	2	10	-9
Cc1onc(-c2ccccc2)c1C(=O)NC(=S)NNC(=O)c1cc(-c2ccc(F)cc2)n[nH]1	31	18	27	4	119*	0
CCCCn1c(N)c(N(Cc2ccccc2OC)C(=O)c2ccc(N3CCCC3=O)cc2)c(=O)[nH]c1=O	-1	3	-3	-8	-3	-4
O=[N+]([O-])c1ccc(-c2ccn[nH]2)o1	-3	-17	-2	68*	8	49
O=C(CSc1cccc[n+]1[O-])c1cc2ccccc2o1	19	-23	2	60*	34	-11
COc1ccc2nc(N3CCCCC3)c(/C=C3\SC(=S)NC3=O)cc2c1	121*	7	18	-5	86*	-4
Cc1c(Br)c([N+](=O)[O-])nn1CC(=O)NC1CCCCCC1	-2	11	-4	3	7	-4
Cc1cc(Cl)c(OCCCNCc2ccccc2)c(Br)c1	37	37	13	56*	3	-26
CC(C)CC(=O)NC(=S)NNC(=O)c1ccc(NC(=O)C2CCCCC2)cc1	-12	45	30	-4	88*	75*
O=C(Nc1ccc(F)cc1)c1oc2ccccc2c1NC(=O)C1CC1	-9	10	9	-2	-7	-1
Cc1cccc(N2CCN(S(=O)(=O)c3ccc(Cl)nc3)CC2C)c1 (stereo not given)	-8	31	-7	nt	nt	nt
CCOc1cc(CNc2ccc(N3CCCCC3)cc2)cc(Br)c1OCC(=O)NC(C)(C)C	45	-12	nt	58*	0	-10
Cn1c(C(=O)NCc2cccnc2)cc2sc(Cl)cc21	-8	1	0	61*	1	-6
CC(=O)N(C)Cc1ccc(C(=O)CCl)cc1	-2	24	3	74*	-2	?
CCOC(=O)c1cc(S(=O)(=O)Nc2ccc(F)cc2F)cn1C	-13	22	3	13	4	-5
SMILES	CSC inhib	Mdm2-MdmX inh	Beta apoptosis	T cruzi inh	SKKanGAS inh	Calb FLC
CC(=O)c1cccc(OCC(=O)N(C)CC(=O)NCc2ccco2)c1	-21	10	2	nt	nt	nt
Cc1ccsc1/C=N\NC(=O)c1n[nH]c2c1CCC2	130*	3	20	-16	7	-14
O=C(N/N=C/c1cc([N+](=O)[O-])ccc1O)c1ccc2c(c1)OCCO2	11	39	105*	-16	70*	23
CCCCn1c(N)c(N(Cc2ccccc2OC)C(=O)CSCC(=O)Nc2cccc(C)c2)c(=O)[nH]c1=O	nt	-25	-2	1	1	-8
COc1ccc(CCNS(=O)(=O)c2ccc(Br)cc2)cc1OC	-5	26	-9	-6	-2	7
CC(=NCc1cccc(Cl)c1)c1nc(-c2ccco2)oc1O	100*	6	-4	2	-2	0
CN(CC(O)CON=C1c2ccccc2-c2ccccc21)S(=O)(=O)c1ccc(Br)cc1 (stereo not given)	98*	16	8	44	27	15
COC(=O)c1ccc2c(c1O)C(=O)c1ccccc1C2=O	96*	5	16	-14	70*	1
Cc1ccc(NC(=O)Nc2nc3ccccc3s2)cc1NC(=O)Nc1nc2ccccc2s1	28	23	30	15	76*	nt
O=C(NNC(=O)c1cc(F)c(F)cc1Cl)c1ccc(NS(=O)(=O)c2cccs2)cc1	-1	26	4	nt	nt	nt
Cc1cc(F)cc(C)c1Cn1cnc2c(cnn2C(C)(C)C)c1=O	nt	10	1	nt	nt	nt
CCCCN(CCCC)C1=Nc2ccccc2N/C1=C(/C#N)C(=O)OCC	-9	5	5	38	72*	-1
CC(C)OC(=O)C(=O)NNc1ccccc1	99*	2	-3	58*	-8	129*
COc1ccccc1CNC(=O)COC(=O)c1cccc(S(=O)(=O)N2CCCC2)c1	-2	12	-3	4	-2	26
CCOC(=O)/C=C1\NC2(CCCCC2)Cc2cc(OC)c(OC)cc21	-12	14	-8	60*	-6	-33
CC(C)(C)n1[nH]c2c3c(ccc2c1=O)C(=O)c1ccccc1C3=O	48	40	86*	1	26	7
CCOC(=O)N1C(=O)C2(CCCCC2)N(c2ccccc2Cl)C1=S	-12	9	-4	-15	2	100*
CC(C)(C)c1ccccc1OCC(=O)NCCC(=O)O	1	23	-6	-15	-8	12
CC(OC(=O)Cn1cnc2c1c(=O)n(C)c(=O)n2C)C(=O)NC1CCCCC1C (stereo not given)	-7	4	-4	-6	2	-2
N/C(=N\OC(=O)c1ccc(Cl)cc1)c1ccccn1	nt	-29	21	2	6	-3
CCc1ccc(N2CC(C(=O)N/N=C/c3cc([N+](=O)[O-])ccc3O)CC2=O)cc1 (stereo not given)	-4	40	6	-4	-4	106*
Cc1ccc(S(=O)(=O)N2CCN(c3ncnc4sccc34)CC2)cc1	-2	22	89*	-3	-6	71
O=C(Cn1cnc2ccccc2c1=O)NCCC(=O)Nc1ccccc1C(F)(F)F	-8	-5	-3	10	0	-2
O=C(N/N=C\c1ccc2c(c1)OCO2)c1ccc(Cn2cc(Br)c([N+](=O)[O-])n2)o1	84*	-10	4	56*	6	2
